The record followed here is ChEMBL document CHEMBL5653631, “A Potent and Selective ULK1 Inhibitor Suppresses Autophagy and Sensitizes Cancer Cells to Nutrient Stress” (iScience, 2018).

The target in assay [1] is Serine/threonine-protein kinase SIK3 (Homo sapiens) (UniProt Q9Y2K2). Kind of assay: Inhibition of human recombinant QSK at 40 nM in presence of ATP by radiometric assay relative to control.
Assay [2] addresses Tyrosine-protein kinase ABL2 (Homo sapiens) (UniProt P42684). Kind of assay: Inhibition of human recombinant ABL2 at 40 nM related to control ULK1. The gist of the method: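 Radiometric activity assays in a panel of 327 human recombinant kinases, each run in duplicate at one inhibitor concentration. Activity remaining is expressed as percent of vehicle control, and percent inhibition is calculated as 100% minus percent activity remaining.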

Assay [3] concerns the target Calcium/calmodulin-dependent protein kinase type II subunit gamma (Homo sapiens) (UniProt Q13555). Kind of assay: Inhibition of human recombinant CaMK2g at 40 nM related to control ULK1.
The target of assay [4] is Cell division cycle 7-related protein kinase (Homo sapiens) (UniProt O00311). Kind of assay: Inhibition of human recombinant CDC7 at 40 nM related to control ULK1.
The target of assay [5] is eIF-2-alpha kinase GCN2 (Homo sapiens) (UniProt Q9P2K8). Put plainly: Inhibition of human recombinant GCN2 at 40 nM related to control ULK1.
Chain of eIF-2-alpha kinase GCN2 (Homo sapiens) (Q9P2K8 whole entry): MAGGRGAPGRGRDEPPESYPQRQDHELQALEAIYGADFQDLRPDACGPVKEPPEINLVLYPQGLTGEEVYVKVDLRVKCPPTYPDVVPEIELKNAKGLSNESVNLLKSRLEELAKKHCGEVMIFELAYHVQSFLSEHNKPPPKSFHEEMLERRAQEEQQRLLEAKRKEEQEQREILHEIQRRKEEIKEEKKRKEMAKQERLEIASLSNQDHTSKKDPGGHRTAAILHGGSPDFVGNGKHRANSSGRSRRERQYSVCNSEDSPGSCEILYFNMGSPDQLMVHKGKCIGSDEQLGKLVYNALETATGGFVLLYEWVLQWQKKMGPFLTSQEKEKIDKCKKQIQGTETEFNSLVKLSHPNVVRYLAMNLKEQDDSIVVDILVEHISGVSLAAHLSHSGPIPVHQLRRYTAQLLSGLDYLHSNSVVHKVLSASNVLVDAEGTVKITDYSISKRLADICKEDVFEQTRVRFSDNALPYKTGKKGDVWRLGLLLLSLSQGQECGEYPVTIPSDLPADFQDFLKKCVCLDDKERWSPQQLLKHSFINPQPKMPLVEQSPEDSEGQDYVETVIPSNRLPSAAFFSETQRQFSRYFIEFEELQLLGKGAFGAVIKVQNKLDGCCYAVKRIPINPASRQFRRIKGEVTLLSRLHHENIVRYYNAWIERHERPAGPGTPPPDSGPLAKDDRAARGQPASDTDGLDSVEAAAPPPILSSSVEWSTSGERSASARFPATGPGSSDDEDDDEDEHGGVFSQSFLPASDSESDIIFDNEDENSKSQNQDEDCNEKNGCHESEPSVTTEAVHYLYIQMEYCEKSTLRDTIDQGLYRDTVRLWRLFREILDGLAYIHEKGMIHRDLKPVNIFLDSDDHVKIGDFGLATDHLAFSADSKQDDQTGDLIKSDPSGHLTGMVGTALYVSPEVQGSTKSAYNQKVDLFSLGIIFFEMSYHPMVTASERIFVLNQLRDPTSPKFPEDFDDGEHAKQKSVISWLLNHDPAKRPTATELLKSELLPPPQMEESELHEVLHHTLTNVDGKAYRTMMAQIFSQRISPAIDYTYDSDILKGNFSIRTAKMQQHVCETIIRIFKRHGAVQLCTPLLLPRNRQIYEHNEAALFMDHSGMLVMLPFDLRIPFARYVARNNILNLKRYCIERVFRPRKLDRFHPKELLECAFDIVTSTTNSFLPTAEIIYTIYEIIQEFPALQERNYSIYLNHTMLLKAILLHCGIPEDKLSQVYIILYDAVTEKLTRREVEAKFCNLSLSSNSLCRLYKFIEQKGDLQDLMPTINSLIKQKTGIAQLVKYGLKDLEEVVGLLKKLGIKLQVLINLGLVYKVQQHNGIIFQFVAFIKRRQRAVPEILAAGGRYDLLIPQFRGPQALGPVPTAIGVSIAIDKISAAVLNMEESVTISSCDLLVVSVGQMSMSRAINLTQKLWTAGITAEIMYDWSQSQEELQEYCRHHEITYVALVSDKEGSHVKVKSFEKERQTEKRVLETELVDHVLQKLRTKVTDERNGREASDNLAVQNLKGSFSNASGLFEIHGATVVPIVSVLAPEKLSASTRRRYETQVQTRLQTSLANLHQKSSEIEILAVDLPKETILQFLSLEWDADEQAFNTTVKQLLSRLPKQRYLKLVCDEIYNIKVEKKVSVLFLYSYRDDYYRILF
Assay [6] concerns the target Serine/threonine-protein kinase 10 (Homo sapiens) (UniProt O94804). Kind of assay: Inhibition of human recombinant LOK at 40 nM related to control ULK1.
The target in assay [7] is Cyclin-dependent kinase 6 (Homo sapiens) (UniProt Q00534). Put plainly: Inhibition of human recombinant CDK6 at 500 nM in presence of ATP by radiometric assay relative to control.
Chain of Cyclin-dependent kinase 6 (Homo sapiens) (Q00534 whole entry): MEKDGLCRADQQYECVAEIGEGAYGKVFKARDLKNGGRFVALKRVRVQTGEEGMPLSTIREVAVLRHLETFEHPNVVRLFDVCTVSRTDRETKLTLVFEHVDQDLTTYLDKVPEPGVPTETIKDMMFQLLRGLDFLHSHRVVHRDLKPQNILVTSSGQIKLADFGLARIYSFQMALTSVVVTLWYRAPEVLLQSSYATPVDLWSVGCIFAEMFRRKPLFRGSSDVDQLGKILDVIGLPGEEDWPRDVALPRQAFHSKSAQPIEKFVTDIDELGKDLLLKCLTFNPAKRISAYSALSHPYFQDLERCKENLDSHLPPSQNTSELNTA
Assay [8] has as its target T1, Dual specificity tyrosine-phosphorylation-regulated kinase 3 (Homo sapiens) (UniProt O43781).
T1 sequence (whole entry): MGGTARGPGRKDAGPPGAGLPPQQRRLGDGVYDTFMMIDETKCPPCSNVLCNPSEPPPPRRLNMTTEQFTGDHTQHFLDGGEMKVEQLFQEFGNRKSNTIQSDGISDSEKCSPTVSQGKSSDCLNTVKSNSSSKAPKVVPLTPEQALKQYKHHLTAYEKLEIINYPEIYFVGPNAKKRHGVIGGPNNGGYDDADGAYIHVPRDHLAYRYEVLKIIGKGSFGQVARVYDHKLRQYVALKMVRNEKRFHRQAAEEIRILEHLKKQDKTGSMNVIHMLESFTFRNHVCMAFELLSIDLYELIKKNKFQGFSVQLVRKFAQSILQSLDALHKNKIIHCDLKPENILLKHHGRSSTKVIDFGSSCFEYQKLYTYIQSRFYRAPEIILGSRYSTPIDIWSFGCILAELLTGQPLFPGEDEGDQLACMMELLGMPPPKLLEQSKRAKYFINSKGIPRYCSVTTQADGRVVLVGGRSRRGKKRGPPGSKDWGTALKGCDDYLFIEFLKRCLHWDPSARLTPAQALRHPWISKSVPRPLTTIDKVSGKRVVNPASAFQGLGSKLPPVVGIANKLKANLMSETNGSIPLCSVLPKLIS
Put plainly: Inhibition of human recombinant DYRK3 at 500 nM in presence of ATP by radiometric assay relative to control.

Assay [9] addresses Dual specificity protein kinase CLK2 (Homo sapiens) (UniProt P49760). Put plainly: Inhibition of human recombinant CLK2 at 500 nM related to control ULK1.
For assay [10], the target named is Serine/threonine-protein kinase N1 (Homo sapiens) (UniProt Q16512). Put plainly: Inhibition of human recombinant PKN1 at 500 nM related to control ULK1.
Chain of Serine/threonine-protein kinase N1 (Homo sapiens) (Q16512 2-942 limits assumed): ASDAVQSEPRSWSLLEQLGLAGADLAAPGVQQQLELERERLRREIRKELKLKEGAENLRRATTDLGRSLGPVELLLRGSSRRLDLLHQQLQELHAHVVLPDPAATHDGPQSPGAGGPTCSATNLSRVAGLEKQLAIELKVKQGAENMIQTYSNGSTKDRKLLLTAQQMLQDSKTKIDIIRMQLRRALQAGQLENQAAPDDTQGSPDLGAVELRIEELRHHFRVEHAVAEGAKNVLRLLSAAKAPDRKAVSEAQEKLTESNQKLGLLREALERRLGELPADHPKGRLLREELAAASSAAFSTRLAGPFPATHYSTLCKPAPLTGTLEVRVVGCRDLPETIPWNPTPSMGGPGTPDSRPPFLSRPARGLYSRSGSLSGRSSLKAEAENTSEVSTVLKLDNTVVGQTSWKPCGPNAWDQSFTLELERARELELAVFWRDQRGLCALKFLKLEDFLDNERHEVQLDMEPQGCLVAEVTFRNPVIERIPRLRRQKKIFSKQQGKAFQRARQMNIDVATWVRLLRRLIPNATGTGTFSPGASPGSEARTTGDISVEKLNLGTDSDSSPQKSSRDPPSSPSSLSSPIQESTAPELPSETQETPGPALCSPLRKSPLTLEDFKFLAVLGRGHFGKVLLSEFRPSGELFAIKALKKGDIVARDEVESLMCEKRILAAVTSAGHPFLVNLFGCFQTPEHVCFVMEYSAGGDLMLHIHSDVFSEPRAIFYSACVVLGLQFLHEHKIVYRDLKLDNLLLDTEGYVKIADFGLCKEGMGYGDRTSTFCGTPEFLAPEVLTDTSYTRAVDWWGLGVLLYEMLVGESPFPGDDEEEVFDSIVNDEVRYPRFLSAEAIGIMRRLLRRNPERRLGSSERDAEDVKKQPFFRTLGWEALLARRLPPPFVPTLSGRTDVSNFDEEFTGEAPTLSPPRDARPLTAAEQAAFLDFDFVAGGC
Assay [11] deals with T2, Serine/threonine-protein kinase ULK2 (Homo sapiens) (UniProt Q8IYT8).
T2 sequence (whole entry): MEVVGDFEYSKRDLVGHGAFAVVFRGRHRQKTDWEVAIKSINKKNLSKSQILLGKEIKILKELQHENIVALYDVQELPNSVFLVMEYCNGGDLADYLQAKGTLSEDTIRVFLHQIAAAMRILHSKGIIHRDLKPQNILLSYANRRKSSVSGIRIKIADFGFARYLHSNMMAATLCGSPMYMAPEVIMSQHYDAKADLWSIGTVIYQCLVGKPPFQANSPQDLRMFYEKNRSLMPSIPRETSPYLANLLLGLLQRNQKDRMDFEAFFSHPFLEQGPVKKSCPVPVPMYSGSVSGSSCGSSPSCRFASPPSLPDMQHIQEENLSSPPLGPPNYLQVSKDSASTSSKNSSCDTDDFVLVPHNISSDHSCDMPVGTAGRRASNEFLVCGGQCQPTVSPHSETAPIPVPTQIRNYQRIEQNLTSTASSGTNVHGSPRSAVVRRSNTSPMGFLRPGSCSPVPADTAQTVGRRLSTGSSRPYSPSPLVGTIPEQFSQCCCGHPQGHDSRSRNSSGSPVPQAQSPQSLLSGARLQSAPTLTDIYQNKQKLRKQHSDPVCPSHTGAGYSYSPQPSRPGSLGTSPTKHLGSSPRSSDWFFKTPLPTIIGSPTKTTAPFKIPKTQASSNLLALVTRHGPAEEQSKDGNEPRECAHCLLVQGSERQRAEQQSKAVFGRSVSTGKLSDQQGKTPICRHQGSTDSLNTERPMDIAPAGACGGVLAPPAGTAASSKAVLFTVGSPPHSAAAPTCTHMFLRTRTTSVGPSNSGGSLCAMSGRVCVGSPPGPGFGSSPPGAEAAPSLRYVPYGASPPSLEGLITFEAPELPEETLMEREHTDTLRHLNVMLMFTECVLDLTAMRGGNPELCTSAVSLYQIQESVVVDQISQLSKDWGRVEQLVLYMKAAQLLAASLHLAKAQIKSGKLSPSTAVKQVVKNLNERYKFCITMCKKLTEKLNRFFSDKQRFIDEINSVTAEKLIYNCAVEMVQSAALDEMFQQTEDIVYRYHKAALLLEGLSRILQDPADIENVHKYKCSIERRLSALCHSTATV
Put plainly: Inhibition of human recombinant ULK2 at 500 nM related to control ULK1.

In assay [12] the target is T3, Serine/threonine-protein kinase 17A (Homo sapiens) (UniProt Q9UEE5).
T3 sequence (whole entry): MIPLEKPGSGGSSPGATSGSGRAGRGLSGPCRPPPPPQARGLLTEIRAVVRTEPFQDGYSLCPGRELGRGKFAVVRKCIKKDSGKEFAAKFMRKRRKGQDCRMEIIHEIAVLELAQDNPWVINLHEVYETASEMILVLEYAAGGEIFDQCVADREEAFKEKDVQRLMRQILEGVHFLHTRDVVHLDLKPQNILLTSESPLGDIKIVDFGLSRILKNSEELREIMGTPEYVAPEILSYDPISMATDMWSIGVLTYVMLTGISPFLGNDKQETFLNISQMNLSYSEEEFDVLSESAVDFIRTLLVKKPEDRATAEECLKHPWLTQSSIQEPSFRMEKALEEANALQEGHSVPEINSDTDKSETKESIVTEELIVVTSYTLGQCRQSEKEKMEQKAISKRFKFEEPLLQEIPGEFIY
Kind of assay: Inhibition of human recombinant DRAK1 at 15 nM related to control ULK1.

In assay [13] the target is T1, Dual specificity tyrosine-phosphorylation-regulated kinase 3 (Homo sapiens). Put plainly: Inhibition of human recombinant DYRK3 at 15 nM related to control ULK1.
Assay [14] deals with Serine/threonine-protein kinase PAK 2 (Homo sapiens) (UniProt Q13177). Kind of assay: Inhibition of human recombinant PAK2 at 15 nM related to control ULK1.
Chain of Serine/threonine-protein kinase PAK 2 (Homo sapiens) (Q13177 whole entry): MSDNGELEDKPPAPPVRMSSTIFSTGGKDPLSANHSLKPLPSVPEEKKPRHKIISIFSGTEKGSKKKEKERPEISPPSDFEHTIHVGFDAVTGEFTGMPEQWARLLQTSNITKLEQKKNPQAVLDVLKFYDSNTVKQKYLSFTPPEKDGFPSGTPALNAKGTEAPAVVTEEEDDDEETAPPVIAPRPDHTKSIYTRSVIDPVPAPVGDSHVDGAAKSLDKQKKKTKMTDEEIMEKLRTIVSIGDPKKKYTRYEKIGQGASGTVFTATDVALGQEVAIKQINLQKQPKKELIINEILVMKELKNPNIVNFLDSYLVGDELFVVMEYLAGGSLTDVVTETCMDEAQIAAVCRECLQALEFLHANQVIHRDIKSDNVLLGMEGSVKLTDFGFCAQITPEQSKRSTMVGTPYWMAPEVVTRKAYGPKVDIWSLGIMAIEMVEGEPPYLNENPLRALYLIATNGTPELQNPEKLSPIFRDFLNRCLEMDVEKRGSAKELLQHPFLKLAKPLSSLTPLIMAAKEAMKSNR

Chain of Calcium/calmodulin-dependent protein kinase type II subunit gamma (Homo sapiens) (Q13555 whole entry): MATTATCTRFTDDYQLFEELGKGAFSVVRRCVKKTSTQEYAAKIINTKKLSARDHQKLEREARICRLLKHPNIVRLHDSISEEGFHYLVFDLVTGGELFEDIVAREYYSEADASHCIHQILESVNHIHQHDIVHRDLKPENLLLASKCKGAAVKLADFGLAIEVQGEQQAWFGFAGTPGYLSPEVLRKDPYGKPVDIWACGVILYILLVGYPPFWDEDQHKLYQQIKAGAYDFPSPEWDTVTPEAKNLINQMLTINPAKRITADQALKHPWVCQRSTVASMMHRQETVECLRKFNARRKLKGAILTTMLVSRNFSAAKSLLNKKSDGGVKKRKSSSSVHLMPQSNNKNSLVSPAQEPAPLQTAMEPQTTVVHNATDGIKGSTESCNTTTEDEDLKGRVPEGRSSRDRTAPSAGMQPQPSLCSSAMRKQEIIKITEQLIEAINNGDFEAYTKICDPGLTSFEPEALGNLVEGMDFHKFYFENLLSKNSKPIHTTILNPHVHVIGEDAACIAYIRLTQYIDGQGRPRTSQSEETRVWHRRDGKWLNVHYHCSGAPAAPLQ
Chain of Serine/threonine-protein kinase 10 (Homo sapiens) (O94804 whole entry, looked up): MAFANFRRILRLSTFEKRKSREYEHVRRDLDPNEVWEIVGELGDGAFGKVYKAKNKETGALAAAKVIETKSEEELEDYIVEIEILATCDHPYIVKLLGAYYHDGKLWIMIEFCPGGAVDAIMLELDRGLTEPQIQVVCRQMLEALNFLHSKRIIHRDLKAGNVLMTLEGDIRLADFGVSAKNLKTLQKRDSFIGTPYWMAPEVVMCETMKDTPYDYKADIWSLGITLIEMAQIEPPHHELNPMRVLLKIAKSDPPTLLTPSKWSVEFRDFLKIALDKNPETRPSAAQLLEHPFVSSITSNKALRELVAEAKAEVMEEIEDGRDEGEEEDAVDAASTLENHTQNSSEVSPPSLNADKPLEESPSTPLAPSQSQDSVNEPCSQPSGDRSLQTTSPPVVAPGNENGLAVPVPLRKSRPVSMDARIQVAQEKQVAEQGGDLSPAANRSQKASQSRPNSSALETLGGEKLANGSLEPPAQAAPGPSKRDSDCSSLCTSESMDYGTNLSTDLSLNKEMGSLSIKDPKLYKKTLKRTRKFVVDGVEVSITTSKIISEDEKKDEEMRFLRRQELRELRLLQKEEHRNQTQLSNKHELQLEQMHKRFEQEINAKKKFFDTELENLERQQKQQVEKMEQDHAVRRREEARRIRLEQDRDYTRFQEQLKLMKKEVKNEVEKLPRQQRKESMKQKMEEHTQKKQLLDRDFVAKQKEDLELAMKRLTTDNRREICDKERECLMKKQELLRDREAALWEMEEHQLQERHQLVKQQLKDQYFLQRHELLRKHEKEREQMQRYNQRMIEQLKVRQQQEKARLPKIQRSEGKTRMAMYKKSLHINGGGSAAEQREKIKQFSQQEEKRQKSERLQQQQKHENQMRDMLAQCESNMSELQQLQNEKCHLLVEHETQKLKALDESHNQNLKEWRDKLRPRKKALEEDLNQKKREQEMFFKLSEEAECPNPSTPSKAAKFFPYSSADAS

As usually defined, the inhibition is the percentage by which the read-out fell short of the control. Turning to `O=C(N[C@@H](C1CC1)C(F)(F)F)c1cc(-c2cnn3cc(-c4ccc(F)cc4)cnc23)cs1`, the inhibition in [1] came to 59%. For the same compound, the fold change (FC) in assay [2] stood at 0.1; in assay [3], 0.01; in assay [4], 0.53; in [5], 0.05; in [6] it was 0.
As to `CNC(=O)c1ccccc1Oc1nc(Nc2cc(OC)c(OC)c(OC)c2)ncc1Br`, the inhibition in assay [7] and in assay [8] was 0% throughout. Moreover, the fold change (FC) was 0.09 in assay [9], 0 in assay [10] and 0.65 in assay [11].
Turning to `CC(C)[C@H](NC(=O)c1cc(-c2cnn3cc(-c4ccc(OCCN5CCCCC5)cc4)cnc23)cs1)C(F)(F)F`, the values for the fold change (FC) in assay [12], in assay [13] and in [14] were 0.81, 0.26 and 0, respectively.
